The source of these data is ChEMBL document CHEMBL3286203, “Reactive oxygen species (ROS) inducible DNA cross-linking agents and their effect on cancer cells and normal lymphocytes” (J Med Chem, 2014).

For one assay, the system named is BT-549. In words: Cytotoxicity against human BT549 cells after 48 hrs by SRB assay. It is filed as functional. To be noted: BT-549, 48 h. The method in brief: (§1)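 GI50 was determined in the NCI Developmental Therapeutics Program in vitro 60-line cancer screen. Tumour lines were maintained in RPMI 1640 containing 5% FBS and 2 mM L-glutamine. Cells were inoculated at 5000–40 000 cells/well according to each line's doubling time before drug exposure.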
(The SRB assay estimates cell density from bound dye.)

In a further assay the test system is HOP-92. The experiment in a line: Cytotoxicity against human HOP92 cells after 48 hrs by SRB assay. It is filed as functional. To be noted: HOP-92, 48 h. The method in brief:
as §1

For the next assay, the system named is MDA-MB-231. The experiment in a line: Cytotoxicity against human MDA-MB-231 cells after 48 hrs by SRB assay. The following applies: MDA-MB-231, 48 h. It is filed as functional. In outline: (§2)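 GI50 from the NCI Developmental Therapeutics Program in vitro human tumor cell screen. Cell lines were maintained in RPMI 1640 with 5% fetal bovine serum and 2 mM L-glutamine. They were seeded at 5000–40 000 cells/well, depending on each line's doubling time, then exposed to drug for 48 h at 37 °C, 5% CO2.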

A further assay concerns HOP-62. The experiment in a line: Cytotoxicity against human HOP62 cells after 48 hrs by SRB assay. It counts as functional. To be noted: HOP-62, 48 h. In outline:
as §1

The next assay concerns SW-620. In words: Cytotoxicity against human SW620 cells after 48 hrs by SRB assay. It is filed as functional. To be noted: SW-620, 48 h. The method in brief:
(§3)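 GI50 from the NCI-60 DTP human tumour line screen. Lines grown in RPMI 1640 with 5% fetal bovine serum and 2 mM L-glutamine, plated at 5000–40 000 cells/well according to doubling time. Incubated 48 h at 37 °C, 5% CO2.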

Assay [1] in a line: Induction of [32P]-labeled 49-mer oligonucleotide duplex DNA 12 with GNC sequence at terminus (unknown origin) interstrand cross-linking at 50 uM after 16 hrs by PAGE in presence of H2O2. In outline: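 32P-labelled 12a (1.0 μM) annealed with 1.5 equiv of 12b in 10 mM potassium phosphate pH 7 / 100 mM NaCl (65 °C for 3 min, then slow cooling). Duplex incubated with compound (final 1 μM–5 mM), with or without H2O2, in NaCl and potassium phosphate pH 8 at room temperature for 16 h. Quenched in formamide; 20% denaturing PAGE.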

The subject of a further assay is K562. In words: Cytotoxicity against human K562 cells after 48 hrs by SRB assay. The following applies: K562, 48 h. It counts as functional. In outline:
as §1

For the next assay, the system named is PC-3. The experiment in a line: Cytotoxicity against human PC3 cells after 48 hrs by SRB assay. It is filed as functional. To be noted: PC-3, 48 h. In outline: as §2
A short description of assay [2]: Cytotoxicity against human OVCAR5 cells after 48 hrs by SRB assay. It is filed as functional. To be noted: OVCAR-5, 48 h. The method in brief: as §2
Another assay has as its system Malme-3M. The experiment in a line: Cytotoxicity against human MALME-3M cells after 48 hrs by SRB assay. It counts as functional. The method in brief: as §1
The test system of another assay is HCC 2998. In words: Cytotoxicity against human HCC2998 cells after 48 hrs by SRB assay. It counts as functional. The following applies: HCC 2998, 48 h. The method in brief: as §1
The test system of another assay is A549. In words: Cytotoxicity against human A549 cells after 48 hrs by SRB assay. The following applies: A549, 48 h. It counts as functional. The method in brief: as §1
The next assay has as its system ACHN. The experiment in a line: Cytotoxicity against human ACHN cells after 48 hrs by SRB assay. It counts as functional. The method in brief:
as §1

A short description of assay [3]: Induction of [32P]-labeled 49-mer oligonucleotide duplex DNA 12 interstrand cross-linking (unknown origin) at purine nucleotide site using compound radiolabeled at 5' of 12b in phosphate buffer at pH 7 at 90 degC after 30 mins by PAGE.
The nature of assay [4]: Cytotoxicity against human OVCAR8 cells after 48 hrs by SRB assay. It is filed as functional. The following applies: OVCAR-8, 48 h. The method in brief: as §2
The subject of another assay is KM12. In words: Cytotoxicity against human KM12 cells after 48 hrs by SRB assay. It is filed as functional. The following applies: KM12, 48 h. The method in brief: as §1
Another assay relates to NCI-H460. The experiment in a line: Cytotoxicity against human NCI-H460 cells after 48 hrs by SRB assay. The following applies: NCI-H460, 48 h. It is filed as functional. The method in brief: as §2
A short description of assay [5]: Cytotoxicity against human UO31 cells after 48 hrs by SRB assay. It is filed as functional. The following applies: UO-31, 48 h. In outline:
as §3

In another assay the test system is DU-145. In words: Cytotoxicity against human DU145 cells after 48 hrs by SRB assay. To be noted: DU-145, 48 h. It is filed as functional. In outline: as §1
A further assay deals with SF-539. The experiment in a line: Cytotoxicity against human SF539 cells after 48 hrs by SRB assay. The following applies: SF-539, 48 h. It is filed as functional. In outline:
as §2

Assay [6] is described as follows: Cytotoxicity against human EKVX cells after 48 hrs by SRB assay. It counts as functional. In outline:
as §1

The test system of a further assay is SNB-19. In words: Cytotoxicity against human SNB19 cells after 48 hrs by SRB assay. It counts as functional. The following applies: SNB-19, 48 h. The method in brief: as §3
A short description of assay [7]: Cytotoxicity against human HCT15 cells after 48 hrs by SRB assay. It is filed as functional. The following applies: HCT-15, 48 h. The method in brief: as §1
In the next assay the test system is NCI-H522. The experiment in a line: Cytotoxicity against human NCI-H522 cells after 48 hrs by SRB assay. It counts as functional. To be noted: NCI-H522, 48 h. The method in brief: as §2
Another assay has as its system SF-268. In words: Cytotoxicity against human SF268 cells after 48 hrs by SRB assay. To be noted: SF-268, 48 h. It counts as functional. In outline:
as §2

The next assay relates to SN12C. The experiment in a line: Cytotoxicity against human SN12C cells after 48 hrs by SRB assay. It is filed as functional. The method in brief:
as §2

The subject of another assay is NCI-H322M. The experiment in a line: Cytotoxicity against human NCI-H322M cells after 48 hrs by SRB assay. It is filed as functional. In outline: as §2
In the next assay the test system is SK-OV-3. In words: Cytotoxicity against human SKOV3 cells after 48 hrs by SRB assay. It is filed as functional. To be noted: SK-OV-3, 48 h. The method in brief: as §2
The test system of another assay is RXF 393. The experiment in a line: Cytotoxicity against human RXF393 cells after 48 hrs by SRB assay. The following applies: RXF 393, 48 h. It counts as functional. The method in brief: as §2
Assay [8] in a line: Cytotoxicity against human Hs578T cells after 48 hrs by SRB assay. It is filed as functional. To be noted: Hs-578T. In outline: as §1
A short description of assay [9]: Induction of [32P]-labeled 49-mer oligonucleotide duplex DNA 12 interstrand cross-linking (unknown origin) at purine nucleotide site using compound radiolabeled at 3' of 12a at 90 deg C after 30 mins by PAGE in presence of piperidine.
Assay [10] is described as follows: Induction of [32P]-labeled 49-mer oligonucleotide duplex DNA 12 interstrand cross-linking (unknown origin) at purine nucleotide site using compound radiolabeled at 5' of 12a at 90 deg C after 30 mins by PAGE in presence of piperidine. The method in brief: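 Cross-linked duplex, with strand 12a 32P-labelled at the 5′ end, heated at 90 °C either in phosphate buffer pH 7.0 or in 1.0 M piperidine. Cleavage sites were assigned by denaturing PAGE against G + A sequencing and Fe·EDTA markers.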

For a further assay, the system named is NCI-H23. The experiment in a line: Cytotoxicity against human NCI-H23 cells after 48 hrs by SRB assay. It counts as functional. The following applies: NCI-H23, 48 h. In outline: as §2
The next assay has as its system MCF7. In words: Cytotoxicity against human MCF7 cells after 48 hrs by SRB assay. It counts as functional. To be noted: MCF7, 48 h. The method in brief:
as §1

In the next assay the test system is M14. The experiment in a line: Cytotoxicity against human M14 cells after 48 hrs by SRB assay. It counts as functional. The following applies: M14, 48 h. The method in brief: as §1
Assay [11] can be described thus: Cytotoxicity against human OVCAR3 cells after 48 hrs by SRB assay. It is filed as functional. The following applies: OVCAR-3, 48 h. The method in brief: as §2
In another assay the test system is HL-60(TB). In words: Cytotoxicity against human HL-60(TB) cells after 48 hrs by SRB assay. It counts as functional. The following applies: HL-60, 48 h. The method in brief:
as §1

Another assay deals with T47D. The experiment in a line: Cytotoxicity against human T47D cells after 48 hrs by SRB assay. It is filed as functional. The method in brief:
as §3

In a further assay the test system is U-251. In words: Cytotoxicity against human U251 cells after 48 hrs by SRB assay. It counts as functional. To be noted: U-251, 48 h. The method in brief:
as §3

For another assay, the system named is HT-29. The experiment in a line: Cytotoxicity against human HT-29 cells after 48 hrs by SRB assay. The following applies: HT-29, 48 h. It counts as functional. The method in brief:
as §1

The source made the active and inactive calls. The calls are words filed in the database; no cut-off is given here.

Turning to `CC1(C)OB(c2ccc(N(CCCl)CCBr)cc2)OC1(C)C`, the GI50 (commonly the concentration at which growth is held to half of that of the control) in the assay on BT-549 was found to be 12.1 µM; with HOP-92, 12.8 µM; with MDA-MB-231, 22.8 µM; in the assay with HOP-62, 10.9 µM; with SW-620 it was 13.9 µM; in the assay on K562, 22.6 µM. The GI50 in the assay with PC-3 came out at 17.7 µM; in assay [2], 25.9 µM; in the assay on Malme-3M it was 18.4 µM; in the assay on HCC 2998 it was 24 µM; in the assay on A549, 4.88 µM; in the assay on ACHN it was 3.4 µM. The GI50 in assay [4] stood at 11.9 µM; with KM12 it was 31.3 µM; with NCI-H460, 0.42 µM; in assay [5] it was 6.51 µM; in the assay with DU-145, 6.69 µM; in the assay with SF-539 it was 6.37 µM. Also, the GI50 was 22.5 µM in assay [6]; 10.6 µM with SNB-19; 17.1 µM in assay [7]; 11.7 µM with NCI-H522; 4.9 µM in the assay on SF-268; 4.45 µM in the assay on SN12C. Moreover, the GI50 in the assay on NCI-H322M came out at 32.5 µM; in the assay on SK-OV-3, 9.25 µM; in the assay with RXF 393, 10.4 µM; in assay [8], 27.4 µM; in the assay with NCI-H23 it was 5.38 µM; in the assay on MCF7, 5.03 µM. The GI50 stood at 7.86 µM with M14; 15 µM in assay [11]; 5.11 µM in the assay on HL-60(TB); 12 µM with T47D; 5.07 µM in the assay on U-251; 18.8 µM with HT-29. Further, the Activity in [1] was determined as 3%. Moreover, the outcome in assay [3], in [9] and in assay [10] was Active.
Turning to `CC1(C)OB(c2ccc(N(CCBr)CCBr)cc2)OC1(C)C`, in [1], the Activity is 3%. Moreover, the result in [3], in assay [9] and in assay [10] was Active.
